Results collected from several papers.
Lines come from different studies, so protocols differ.
Target: Serine/threonine-protein kinase Nek2 (NEK2, Homo sapiens, UniProt P51955)
Sequence (P51955 1-445, as in one of the studies): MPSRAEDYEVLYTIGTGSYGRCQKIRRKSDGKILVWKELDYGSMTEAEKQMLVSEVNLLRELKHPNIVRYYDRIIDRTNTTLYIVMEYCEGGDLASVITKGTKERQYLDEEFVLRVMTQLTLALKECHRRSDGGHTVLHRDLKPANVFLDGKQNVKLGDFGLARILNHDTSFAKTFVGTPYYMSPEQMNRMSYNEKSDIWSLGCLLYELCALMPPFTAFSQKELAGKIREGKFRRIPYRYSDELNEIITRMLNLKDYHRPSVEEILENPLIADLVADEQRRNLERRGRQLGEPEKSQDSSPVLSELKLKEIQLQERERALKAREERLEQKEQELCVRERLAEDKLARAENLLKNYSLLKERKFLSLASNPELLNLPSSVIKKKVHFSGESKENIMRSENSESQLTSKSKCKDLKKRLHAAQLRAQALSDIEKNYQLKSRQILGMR

Structure (SMILES)	observed	technique	concentration	remaining binding [%]
CC(=O)N1CCC(c2ccc(C(=O)NC(=N)N)cc2C(F)(F)F)CC1	cell-free assay	competition with immobilised ligand	1 µM	100
O=C(NCCCN1CCOCC1)c1ccc(Nc2ncc(Cl)c(-c3ccc(Cl)s3)n2)cc1	binding	competition with immobilised ligand	1 µM	75
CN(C)c1nccc(-c2cnn3ncccc23)n1	binding		1 µM	100
COc1cnc(Nc2cccc(S(N)(=O)=O)c2)nc1N1CCN(c2ccccc2)CC1	binding	competition with immobilised ligand	1 µM	97
C[C@H](c1ccnc(Nc2nc3ccc(-c4cc(N(C)C)ncn4)cc3[nH]2)c1)N1CCN(C(=O)CC(F)(F)F)CC1	cell-free assay	competition with immobilised ligand	0.1 µM	100
O=C(NCC1CCOCC1)c1n[nH]cc1NC(=O)c1c(F)cccc1F	binding	competition with immobilised ligand	1 µM	87
C[C@H]1CCN(c2nccc(-c3cnn4ncccc34)n2)C1	binding		1 µM	90
CC1=C(C#N)C(c2ccc3c(c2)c(NC(=O)c2ccccc2C)nn3C)C(C#N)=C(C)N1	cell-free assay	competition with immobilised ligand	1 µM	100
N[C@H]1CCN(c2nccc(-c3cnn4ncccc34)n2)C1	binding		1 µM	100
O=C(NCCCC1CCCCC1)c1ccc(CNC(=O)c2cnn(-c3ccccc3)c2C(F)(F)F)cc1	cell-free assay	competition with immobilised ligand	0.1 µM	100
O=C(c1ccc(Nc2nccc(-c3cc4ccccc4s3)n2)cc1)N1CCC(N2CCCC2)CC1	binding	competition with immobilised ligand	1 µM	95
COc1ncc2cc3ccccc3nc2c1C#N	cell-free assay	competition with immobilised ligand	5 µM	85
FC(F)(F)Oc1cccc(-c2cnc3ccc(-c4ccncc4)nn23)c1	cell-free assay	competition with immobilised ligand	5 µM	74
CCCCN(CCCC)C(=O)CN1C[C@@H](c2cc(OC)c3c(c2)OCO3)[C@H](C(=O)O)[C@H]1CC(C)(C)CCC	cell-free assay	competition with immobilised ligand	1 µM	98.7
CN(C)c1nccc(-c2cnc3ncccn23)n1	binding		1 µM	93
O=C(c1ccc(Nc2ncc(Cl)c(-c3ccc(Cl)s3)n2)cc1)N1CCC(N2CCCC2)CC1	binding	competition with immobilised ligand	1 µM	65
O=C(Nc1cccnn1)N1CC(C/C=C/c2cncc(Oc3ccc(C(F)(F)F)cn3)n2)C1	cell-free assay	competition with immobilised ligand	1 µM	100
CCN1CCN(Cc2ccc(C(=O)Nc3ccc(C)c(Oc4ccc5c(c4)CC(=O)N5)c3)cc2C(F)(F)F)CC1	binding	competition with immobilised ligand	1 µM	100
CN(c1nccc(-c2cnn3ncccc23)n1)C1CC1	binding		1 µM	100
c1cncc(-c2cccc(Nc3nccc(NC4CCCCC4)n3)c2)c1	binding	competition with immobilised ligand	10 µM	97
